The Kd is the equilibrium constant for the complex coming apart. Usually EC50 stands for the midpoint of the concentration-response curve. In general, Emax refers to the maximal effect, on the per cent scale that the assay sets.

51 compounds from ChEMBL document CHEMBL5365527, “Structure-Guided Design of Nurr1 Agonists Derived from the Natural Ligand Dihydroxyindole” (J Med Chem, 2023) can be followed below.

Data set [1] addresses T1, Nuclear receptor subfamily 4 group A member 2 (Homo sapiens, UniProt P43354). Briefly: Binding affinity to Nurr1 LBD (unknown origin) at 200 uM by Isothermal titration calorimetry. On the technique in general: Isothermal titration calorimetry measures the heat released or taken up as one component is titrated into another.
Data set [2] deals with HEK-293T. Nature of the data set: Cytotoxicity against human HEK293T cells co-transfected with Gal4-fused human Nurr1 LBD and pFR-Luc/pRL-SV40 assessed as decrease in renilla luciferase activity at 100 uM incubated for 16 hrs by Dual-Glo luciferase assay relative to control.
The subject of data set [3] is HEK-293T. Briefly: Cytotoxicity against human HEK293T cells assessed as reduction in cell viability at 100 uM incubated for 24 hrs by WST-8 assay. Format: toxicity, cell-based. The method, boiled down:
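HEK293T cells were seeded on collagen G-coated wells, 10,000 per well, and after 24 h exposed to compound in Opti-MEM with 0.1% DMSO for 24 h; 0.1% DMSO alone served as untreated control. Metabolic activity was read by WST-8 (10%, 4 h) absorbance at 450 nm. Four biologically independent repeats.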
On the technique in general: Tetrazolium assays rely on reduction of a dye to a coloured formazan, in cell work by metabolically active cells.

Data set [4] concerns the target T1, Nuclear receptor subfamily 4 group A member 2. Nature of the data set: Binding affinity to Nurr1 LBD (unknown origin) assessed as dissociation constant by Isothermal titration calorimetry.
For data set [5] the target is unchanged. Briefly: Agonist activity at Gal4-fused human Nurr1 LBD transfected in human HEK293T cells co-transfected with pFR-Luc/pRL-SV40 assessed as activation of luciferase activity incubated for 16 hrs by Dual-Glo luciferase assay.
Data set [6] in a line: Glutathione reactivity at pH 7.4 assessed as compound remaining at 125 uM incubated upto 24 hrs by LC-UV-ESI-MS analysis. Format: physicochemical. The conditions noted are these: pH 7.4, 24 h. The method, boiled down: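 Compound (125 μM final) was shaken at 37 °C with 2.5 mM glutathione in PBS pH 7.4 (1% DMSO final). Aliquots at 0, 6, 18 and 24 h were diluted in mobile phase containing an internal standard. They were analyzed by reversed-phase LC with UV at 254 nm and positive ESI-MS in SIM mode. AUC was corrected to the internal standard. Run three times.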

Data set [7] deals with HEK293T. Nature of the data set: Agonist activity at Nurr1 LBD (unknown origin) transfected in human HEK293T cells co-transfected with pFR-Luc/pRL-SV40 assessed as maximum activation of luciferase activity at 1 uM incubated for 16 hrs in presence of 7-Chloro-N-{5-chloro-2-[2-(dimethylamino)ethoxy]phenyl}quinolin-4-amine by Gal4 hybrid reporter gene assay relative to control. Format: cell-based. The conditions noted are these: filed as agonist. The essentials: (§1)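 Gal4–Nurr1 LBD hybrid reporter assay in HEK293T cells (DMEM high glucose, 10% FCS, 37 °C, 5% CO2), transiently transfected with pFA-CMV-hNurr1-LBD, pFR-Luc reporter and pRL-SV40 control. Treatment began 5 h after transfection, 16 h in Opti-MEM with 0.1% DMSO, read by dual luciferase. Firefly/Renilla ratio ×1000 gave RLU; fold activation taken vs untreated control. At least three independent experiments, each in duplicate.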
In general terms: Reporter assays use an easily measured gene product as a stand-in for the process of interest.

Data set [8] concerns HEK293T. Nature of the data set: Agonist activity at Nurr1 LBD (unknown origin) transfected in human HEK293T cells co-transfected with pFR-Luc/pRL-SV40 assessed as maximum activation of luciferase activity at 1 uM incubated for 16 hrs in presence of 5-Chloro-N-{5-chloro-2-[2-(dimethylamino)ethoxy]phenyl}-1H-indole-6-carboxamide by Gal4 hybrid reporter gene assay relative to control. Format: cell-based. The note with it: filed as agonist. The essentials:
as §1

Data set [9] addresses Nuclear receptor subfamily 4 group A member 2 (Rattus norvegicus) (UniProt Q07917). Nature of the data set: Agonist activity at Nurr1 in rat N27 cells assessed as increase in VMAT mRNA expression level at 30 to 100 uM incubated for 16 hrs by qPCR analysis. In kind it is cell-based. The note with it: filed as agonist, dose 30-100 µM. The essentials: (§2)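 Rat N27 dopaminergic cells in RPMI 1640 with 10% FCS, switched to 0.2% FCS 7 h after seeding and held 24 h more. Stimulated 16 h with compound in 0.1% DMSO, with 0.1% DMSO as vehicle control. Total RNA was heat-linearized at 65 °C before reverse transcription. SYBR green qPCR ran 40 cycles with a melt curve. Target mRNA normalized to GAPDH by ΔCt, expressed relative to vehicle.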

The target is the same in data set [10]. Nature of the data set: Agonist activity at Nurr1 in rat N27 cells assessed as increase in SOD2 mRNA expression level at 30 to 100 uM incubated for 16 hrs by qPCR analysis. In kind it is cell-based. The conditions noted are these: filed as agonist, dose 30-100 µM. The method, boiled down:
as §2

Data set [11] shares this target. Briefly: Agonist activity at Nurr1 in rat N27 cells assessed as increase in TH mRNA expression level at 30 to 100 uM incubated for 16 hrs by qPCR analysis. In kind it is cell-based. The note with it: filed as agonist, dose 30-100 µM. The essentials:
as §2

For data set [12] the target is unchanged. Briefly: Agonist activity at Nurr1 in rat N27 cells assessed as increase in SOD1 mRNA expression level at 30 to 100 uM incubated for 16 hrs by qPCR analysis. Format: cell-based. The note with it: filed as agonist, dose 30-100 µM. The essentials: as §2

Activity calls are given as the source filed them. The rule behind the calls is not given here.

T1 sequence (P43354 whole entry, the tested form may be a part): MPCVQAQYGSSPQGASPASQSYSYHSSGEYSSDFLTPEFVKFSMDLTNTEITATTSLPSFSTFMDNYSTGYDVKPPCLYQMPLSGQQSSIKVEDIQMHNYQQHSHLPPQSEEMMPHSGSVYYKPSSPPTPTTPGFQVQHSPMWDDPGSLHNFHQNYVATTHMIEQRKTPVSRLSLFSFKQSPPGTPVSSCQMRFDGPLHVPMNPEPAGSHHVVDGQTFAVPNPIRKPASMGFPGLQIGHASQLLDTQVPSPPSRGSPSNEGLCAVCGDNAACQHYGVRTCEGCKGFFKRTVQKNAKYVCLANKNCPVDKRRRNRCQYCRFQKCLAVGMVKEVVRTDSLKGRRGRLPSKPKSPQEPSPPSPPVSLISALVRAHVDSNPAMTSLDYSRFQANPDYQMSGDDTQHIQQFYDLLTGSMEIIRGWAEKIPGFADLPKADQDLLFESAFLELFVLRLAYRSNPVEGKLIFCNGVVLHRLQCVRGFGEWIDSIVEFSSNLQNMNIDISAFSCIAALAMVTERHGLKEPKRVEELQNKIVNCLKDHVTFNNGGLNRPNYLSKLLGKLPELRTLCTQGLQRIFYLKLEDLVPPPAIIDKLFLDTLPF
Chain of Nuclear receptor subfamily 4 group A member 2 (Rattus norvegicus) (Q07917 whole entry): as the sequence (P43354 whole entry, the tested form may be a part) above, with T131S, P182R, E354D counted along it

On to `CC(C)N1CCC(NC(=O)c2cc3[nH]ccc3cc2Cl)CC1`, for which the result in data set [1] was inactive. The Activity result with HEK-293T [2] and with HEK-293T [3] was “Non-Toxic” throughout.
As for `CCN1CCN(c2ccc(Cl)cc2N)CC1`, the Activity entry in the data set with HEK-293T [2] is recorded as “Non-Toxic”.
On the same count and under the same terms, next, `NC1CCC(CC2CCC(NC(=O)c3cc4[nH]ccc4cc3Cl)CC2)CC1` (stereo not given): “Toxic”.
Turning to `CCCCN1CCC(CNC(=O)c2cc3[nH]ccc3cc2Cl)C1` (stereo not given), the Kd in data set [4] came out at 16 µM. Besides, the Activity result in the data set with HEK-293T [2] is given as “Non-Toxic”. The EC50 in [5] came to 28 µM.
As to `CN1CCC(Nc2ccccc2NC(=O)c2cc3[nH]ccc3cc2Cl)CC1`, the Activity result in the data set with HEK-293T [2] was “Non-Toxic”.
In the case of `O=C(NCCN1CCC2CCCCC2C1)c1cc2[nH]ccc2cc1Cl` (stereo not given), the Kd in data set [4] was 3.2 µM. Besides, the Activity entry in the data set on HEK-293T [2] and with HEK-293T [3] was “Non-Toxic” each time. For the same compound, the EC50 in data set [5] came out at 12 µM.
Consider `NC(=O)CC1(N)CCCCC1`, for which, in the data set on HEK-293T [2], the Activity entry is “Non-Toxic”.
On to `CCCCN1CCC(CN)C1` (stereo not given), for which, in the data set with HEK-293T [2], the Activity entry is recorded as “Non-Toxic”.
Regarding `CN(C)CCOc1ccc(Cl)cc1N`, the Activity result in the data set with HEK-293T [2] is “Non-Toxic”.
Same read-out and setting: next, `CN(C)Cc1ccccc1CNC(=O)c1cc2[nH]ccc2cc1Cl`: “Non-Toxic”; `O=C(NCCC12CCCN1CCC2)c1cc2[nH]ccc2cc1Cl`: “Non-Toxic”; `CN1CCC(CN)(c2ccccc2)CC1`: “Non-Toxic”.
The same measure, in the same setting: next, `CN(C)C(CN)c1ccc(F)cc1` (stereo not given): “Non-Toxic”.
The same measure, in the same setting: next, `O=C(NCc1ccc2[nH]ncc2c1)c1cc2[nH]ccc2cc1Cl`: “Toxic”.
With `CN(C)CCOc1ccc(Cl)cc1NC(=O)c1cc2[nH]ccc2cc1Cl`, in [6], the Stability entry is listed as “Stable”. Besides, the Activity entry in the data set on HEK-293T [2] and with HEK-293T [3] was “Non-Toxic” each time.
In the case of `CN(C)CCOc1ccc(Cl)cc1NC(=O)c1cc2c(ccn2C)cc1Cl`, the Kd in [4] worked out at 1 µM. In data set [5], the EC50 came out at 16 µM.
As to `CN(C)C(CNC(=O)c1cc2[nH]ccc2cc1Cl)c1ccc(F)cc1` (stereo not given), the Activity result in the data set on HEK-293T [2] was “Non-Toxic”.
The same measure, in the same setting: next, `NCCC12CCCN1CCC2`: “Non-Toxic”; `CN1CCC(Nc2ccccc2N)CC1`: “Toxic”.
For `Nc1ccccc1NCCCn1ccnc1`, in the data set on HEK-293T [2], the Activity entry is recorded as “Non-Toxic”.
On the same count and under the same terms, next, `CC(C)N1CCC(N)CC1`: “Non-Toxic”; `CCN(CC)C1CCC(N)CC1` (stereo not given): “Non-Toxic”.
Still for that read-out and setting: next, `O=C(Nc1ccccc1NCCCn1ccnc1)c1cc2[nH]ccc2cc1Cl`: “Non-Toxic”.
The same measure, in the same setting: next, `CN(C)Cc1ccccc1CN`: “Non-Toxic”; `O=C(NCCc1c[nH]c2ccc(F)cc12)c1cc2[nH]ccc2cc1Cl`: “Toxic”.
Regarding `NCc1cc(N)cc(C(F)(F)F)c1`, the Activity result with HEK-293T [2] was “Non-Toxic”.
Consider `C#CCOc1cccc(-c2ccc(NC(=O)C3=C(C(=O)O)CCC3)c(F)c2)c1`, for which the Emax in the data set on HEK293T [7] was found to be 177%; in the data set with HEK293T [8], 134%.
Consider `CN(C)CCc1ccc(CNC(=O)c2cc3[nH]ccc3cc2Cl)cc1`, for which the Activity result in the data set with HEK-293T [2] is recorded as “Non-Toxic”.
The same measure, in the same setting: next, `CCN(CC)CC1CCCCC1N` (stereo not given): “Toxic”; `O=C(NCCNC1CCCCC1)c1cc2[nH]ccc2cc1Cl`: “Non-Toxic”; `NCCN1CCC2CCCCC2C1` (stereo not given): “Non-Toxic”.
For the compound `CC1CCN(CCCN)CC1`, in the data set on HEK-293T [2], the Activity entry is on record as “Non-Toxic”.
For the compound `NCc1ccc2cc[nH]c2c1`, in the data set with HEK-293T [2], the Activity result was “Non-Toxic”.
Turning to `CC1CCN(CCCNC(=O)c2cc3[nH]ccc3cc2Cl)CC1`, the result in data set [1] was inactive. Also, the Activity result in the data set with HEK-293T [2] and with HEK-293T [3] was “Non-Toxic” throughout.
With `Clc1ccc2[nH]ccc2c1`, the Activity result in data set [9], in data set [10], in [11] and in [12] was “Dose-Dependent Effect” in each case. For the same compound, the concentration giving a half-maximal response (EC50) in [5] turned out to be 40 µM.
Regarding `NCc1ccc2[nH]ncc2c1`, the Activity entry with HEK-293T [2] was “Non-Toxic”.
Same read-out and setting: next, `NC1CCC(CC2CCC(N)CC2)CC1` (stereo not given): “Non-Toxic”; `O=C(NCc1ccc2cc[nH]c2c1)c1cc2[nH]ccc2cc1Cl`: “Non-Toxic”; `CN(C)CCc1ccc(CN)cc1`: “Non-Toxic”.
On the same count and under the same terms, next, `CCN(CC)CC1CCCCC1NC(=O)c1cc2[nH]ccc2cc1Cl` (stereo not given): “Non-Toxic”; `NCCNC1CCCCC1`: “Non-Toxic”.
Still for that read-out and setting: next, `NCC1CCN(Cc2ccccc2)CC1`: “Non-Toxic”.
Regarding `CC(C)CN1CCC(N)CC1`, the Activity result in the data set on HEK-293T [2] is on record as “Non-Toxic”.
Consider `Nc1cc(CNC(=O)c2cc3[nH]ccc3cc2Cl)cc(C(F)(F)F)c1`, for which the Activity entry in the data set on HEK-293T [2] is reported as “Toxic”.
Same read-out and setting: next, `NCCc1c[nH]c2ccc(F)cc12`: “Non-Toxic”; `NC(=O)CC1(NC(=O)c2cc3[nH]ccc3cc2Cl)CCCCC1`: “Non-Toxic”; `CCN1CCN(c2ccc(Cl)cc2NC(=O)c2cc3[nH]ccc3cc2Cl)CC1`: “Non-Toxic”.
The same measure, in the same setting: next, `CC(C)CN1CCC(NC(=O)c2cc3[nH]ccc3cc2Cl)CC1`: “Non-Toxic”.
With `CN1CCC(CNC(=O)c2cc3[nH]ccc3cc2Cl)(c2ccccc2)CC1`, the Activity entry in the data set on HEK-293T [2] is listed as “Non-Toxic”.
Consider `O=C(NCC1CCN(Cc2ccccc2)CC1)c1cc2[nH]ccc2cc1Cl`, for which the Activity entry in the data set on HEK-293T [2] is recorded as “Non-Toxic”.
Take `CCN(CC)C1CCC(NC(=O)c2cc3[nH]ccc3cc2Cl)CC1` (stereo not given): in [1], the outcome was inactive. Further, the Activity result in the data set with HEK-293T [2] and in the data set with HEK-293T [3] was “Non-Toxic” each time.
